Experimental data reported in ChEMBL document CHEMBL4138242, “Synthesis and antibacterial evaluation of novel cationic chalcone derivatives possessing broad spectrum antibacterial activity” (Eur J Med Chem, 2018).

How the values were obtained:
Format in all cases: functional
Escherichia coli [1] = assay: Antibacterial activity against drug-resistant NDM1 producing Escherichia coli clinical isolate EC-14-54 after 16 to 20 hrs by broth microdilution method
How it was run: (§1)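 CLSI broth microdilution in Mueller-Hinton broth. A 4-6 h culture was diluted to about 10⁶ CFU/mL and mixed 1:1 with compound dilutions prepared at 256 to 0.5 µg/mL from aqueous stocks. Plates were incubated at 37 °C for 16-20 h and read visually for MIC. Each concentration was run in duplicate, and the experiment was repeated at least twice. Vancomycin and meropenem were comparators.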

Escherichia coli [2] = assay: Antibacterial activity against Escherichia coli ATCC 25922 after 16 to 20 hrs by broth microdilution method
How it was run: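 Broth microdilution per CLSI. Bacteria grown 4-6 h (about 10⁸ CFU/mL), then diluted to about 10⁶ CFU/mL. Medium: Mueller-Hinton broth, except Luria-Bertani broth for E. coli. Compounds in sterile water, twofold series 256-0.5 µg/mL, mixed 1:1 with inoculum, 37 °C for 16-20 h. MIC is the lowest concentration without visible growth. Duplicate wells; experiment repeated at least twice.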

Staphylococcus aureus = assay: Antibacterial activity against methicillin-resistant Staphylococcus aureus clinical isolate 0831010 after 16 to 20 hrs by broth microdilution method; how it was run: as §1

SMILES: CCCCCCCC[N+](C)(C)CC(=O)Nc1ccc(C(=O)/C=C/c2ccccc2F)cc1.[Cl-]
- MIC (Escherichia coli [1]): 16 µg/mL
- MIC (Escherichia coli [2]): 2 µg/mL
- MIC (Staphylococcus aureus): 0.5 µg/mL
